Screens as filed in PubChem.
Compounds with a hit are over-represented: about 2.3% of the library has one in this group of screens.
Scp1 inh – Scp-1 (human) phosphatase inhibition. Q9GZU7. Recombinant Scp1, phosphopeptide, malachite green phosphate absorbance. inhibition, % at 20 µM. 0.88% of 340,000 active. AID 493091;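 active = inhibition above about 50% at 20 µM, limit read from the data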
Target sequence (Q9GZU7 76-261 limits assumed): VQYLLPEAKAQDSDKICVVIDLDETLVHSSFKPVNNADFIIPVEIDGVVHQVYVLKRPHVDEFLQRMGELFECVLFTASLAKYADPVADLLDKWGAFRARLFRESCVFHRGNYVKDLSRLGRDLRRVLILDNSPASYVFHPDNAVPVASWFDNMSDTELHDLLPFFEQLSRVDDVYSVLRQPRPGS
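Material: truncated SCP-1 phosphatase (76-261aa) / Buffer or medium: 50 mM Tris acetate pH 5.5, 0.005% Tween-20, 10 mM MgCl2 / Compound dosing: one concentration, 20 µM, with 1.0% DMSO / Incubation: 45 min room-temperature reaction, 5 min colour, 30 min stabiliser / Detection: colorimetric free-phosphate detection, absorbance 630 nm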
LMPTP inh – blocks human LMPTP phosphatase. P24666. recombinant LMPTP-A, OMFP fluorogenic substrate, fluorescence intensity. inhibition, % at 20 µM. 0.22% of 360,000 active;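 active = compounds that cut the enzyme signal by at least half of the control window in the single-dose screen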
Target sequence (P24666 whole entry, looked up): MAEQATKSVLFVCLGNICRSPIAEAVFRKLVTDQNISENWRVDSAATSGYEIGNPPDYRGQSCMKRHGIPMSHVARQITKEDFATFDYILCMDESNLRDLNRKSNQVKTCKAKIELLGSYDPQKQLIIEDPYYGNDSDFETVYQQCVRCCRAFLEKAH
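material = LMPTP-A | quantity = 0.625 nM enzyme | reagent = OMFP substrate, 400 µM final | buffer or medium = Bis-Tris pH 6.0, DTT, detergent | detection = endpoint fluorescence intensity from OMFP dephosphorylation | dosing = single 20 µM dose | read-out basis = % inhibition relative to no-enzyme and uninhibited control wells | control set = no-enzyme and uninhibited controls | timing = 50 min at room temperature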
DNMT1 inh – DNMT1 (human) enzyme inhibition. DNMT1 molecular beacon, Hinp1I cleavage, fluorescence. inhibition (reported as % activation of signal), % at 10 µM. 0.83% of 360,000 active. AID 588458; in the data active = inhibition above about 50%
NadD inh – blocks S. aureus nicotinate mononucleotide adenylyltransferase | purified NadD enzyme, colorimetric absorbance read-out | inhibition, % at 20 µM | 0.78% of 360,000 active | AID 602399; in the data active = inhibition above about 26%
STEP block – STEP (human) phosphatase inhibition. recombinant STEP, OMFP fluorogenic substrate, fluorescence. inhibition, % at 20 µM. 0.25% of 360,000 active. AID 588621;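 active = inhibition at 20 µM, scaled per plate between control wells, above about 37%, limit read from the data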
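Also added – OMFP at 25 µM · Test system – STEP tyrosine phosphatase · Technique – FITC-channel fluorescence of OMFP product · Schedule – 20 min at room temperature, dark · Evaluation – control-normalized % inhibition with plate pattern correction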
SUMO1-SIM PPI – modulators of human SUMO1-mediated protein-protein interactions. SUMO1 binding to a labelled peptide, TR-FRET, 1 h. inhibition, % at 20 µM. AID 602429. 0.33% of 360,000 active; in the data active = inhibition above about 37%
Target sequence (P63165 whole entry, looked up): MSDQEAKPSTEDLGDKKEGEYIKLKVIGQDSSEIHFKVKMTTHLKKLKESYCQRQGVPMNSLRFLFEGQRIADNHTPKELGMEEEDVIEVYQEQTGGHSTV
Numbers stand for hits; - = inactive; . = no result given; ! = not active in a repeat.

SMILES | Scp1 inh | LMPTP inh | DNMT1 inh | NadD inh | STEP block | SUMO1-SIM PPI
CCOC(=O)[C@]12CCC=C1N(Cc1ccccc1)C(=O)[C@H](CC(=O)N1CCOCC1)C2 | . | - | . | - | . | -
CN(CCCC(=O)O)c1ccc(N=Nc2ccc([N+](=O)[O-])cc2)cc1 | 110 | 77 | - | - | 99 | -
O=C(NCc1cccc(F)c1)c1cccc2c1C(=O)c1ccc(N3CCOCC3)cc1S2(=O)=O | - | - | - | - | - | -
CCOc1cccc(CNc2ccc(O)cc2)c1OCc1ccc(Cl)cc1 | - | - | - | - | - | -
CCn1cc(C2CC(=O)NC2=O)c2ccccc21 (centres undefined) | - | - | - | - | - | -
Oc1ccc(C[C@@H](CN2CCC[C@@H]2CN2C(=S)NC[C@@H]2Cc2ccccc2)N2C[C@H](Cc3ccccc3)N(CCc3ccccc3)C2=S)cc1 | . | - | - | - | - | -
N#CC(=C(c1ccccc1)c1ccccc1)c1ccccc1 | - | - | - | - | - | -
COc1ccc(S(=O)(=O)N(CC(=O)NCc2ccccn2)Cc2ccccc2)cc1 | - | - | - | - | - | -
O=C(C[C@H]1C=C[C@@H](NC(=O)Cc2cccnc2)[C@@H](CO)O1)NCc1ccc2c(c1)OCO2 | . | - | . | . | . | -
Cc1nc(SC(C(N)=O)c2ccccc2)c(C#N)c(C)c1C (centres undefined) | - | - | - | - | - | -
CCCc1cc(CN(C)C(=O)c2ccc(OC3CCN(C(C)=O)CC3)c(OC)c2)[nH]n1 | . | - | - | - | - | -
CC(=NNC(=O)c1ccncc1)c1ccc2ccccc2c1O | - | - | - | - | - | -
Cc1oc2c(c1C(=O)c1ccccc1)C(=O)C(=O)c1ccccc1-2 | - | - | 93 | - | - | 37
COC(=O)C1=CN(c2cccc(OCc3ccccc3)c2)C(N)=C(C#N)C1c1cccc(OC)c1OC (centres undefined) | . | - | . | . | . | -
CCOc1ccc(C(=O)NCC(=O)OCC(=O)Nc2cccc(S(=O)(=O)N3CCCC3)c2)cc1 | - | - | - | - | - | 48
Cc1ccc(C)c(-n2sc3ccc(F)cc3c2=O)c1 | 70 | - | - | - | - | -
CCC(C)n1c(SCC(=O)NC2CCCC2)nc2ccccc2c1=O (centres undefined) | - | - | - | - | - | -
Clc1cccc(C2Nc3cccc4cccc(c34)N2)c1 | - | - | - | 27 | - | -
Cc1c(NC(=O)c2cccc(NC(=O)COc3cccc(Br)c3)c2)c(=O)n(-c2ccccc2)n1C | - | - | - | - | - | -
O=C(Nc1ccc2nc(-c3ccco3)c(-c3ccco3)nc2c1)NC1CC1 | 92 | 70 | 93 | 28 | 54 | 76
COc1ccc(/C=C2\CN(Cc3ccccc3)C/C(=C\c3ccc(OC)cc3OC)C2=O)c(OC)c1 | - | - | - | 29 | - | -
CC(=O)Nc1ccc2nc3c(=O)n(C)c(=O)n(C)c3nc2c1 | 84 | - | - | - | - | -
Cc1ccc(Cl)cc1NC1=C/C(=N\S(=O)(=O)c2cccs2)c2ccccc2C1=O | - | - | 57! | - | - | -
CCn1cc(C(=O)O)c(=O)c2cc(F)c(N3CCN(C(=S)NC(=O)c4ccc(Br)cc4)CC3)cc21 | - | 61 | - | - | - | -
CCCCn1c(=O)[nH]c2nc3cc(N)ccc3nc2c1=O | - | - | 54 | - | - | -
SMILES | Scp1 inh | LMPTP inh | DNMT1 inh | NadD inh | STEP block | SUMO1-SIM PPI
COc1ccc(C2NC(=O)NC3=C2CCc2ccccc23)cc1 (centres undefined) | - | - | 79 | - | - | -
CN(CC(=O)Nc1cccc(F)c1)C(=O)Cn1c(=O)cnc2ccccc21 | - | - | - | - | - | -
COc1cc(OC)cc(C(=O)OCC(=O)Nc2nnc(-c3ccccc3)o2)c1 | - | - | - | - | - | -
CN(C)CCN1C(=O)c2cccc3cc([N+](=O)[O-])cc(c23)C1=O | - | - | 69 | - | - | -
CC(C)=C1CCC(C)CC1=NNC(N)=S (centres undefined) | 56 | - | - | - | - | -
O=c1c(Br)ccc(Br)cc1Br | - | - | 59 | - | 74 | -
Cc1ccc2cc(C(c3nnnn3C3CCCC3)N(Cc3ccco3)Cc3cccs3)c(=O)[nH]c2c1 (centres undefined) | - | - | - | 39 | - | -
O=C(O)c1cccc(-c2ccc(/C=c3/sc4nc5ccccc5n4c3=O)o2)c1 | 96 | - | 87 | - | 94 | 103
CCN(CC)c1ccc2c(-c3ccc(S(=O)(=O)O)cc3S(=O)(=O)[O-])c3ccc(=[N+](CC)CC)cc-3oc2c1 | 77 | - | - | - | - | -
Oc1ccc(/C=N/N(c2ccccc2)c2ccccc2)c(O)c1O | . | - | - | 37 | - | -
CCOc1cc2c(cc1/C=C(/C#N)c1ccc(C(=O)O)cc1)OCO2 | - | - | - | - | - | -
Cc1cc(NS(=O)(=O)c2ccc(NC(=O)Cc3cccs3)cc2)no1 | - | - | - | - | - | -
CN(C)CCNc1ccc2nnn3c4ccc(O)cc4c(=O)c1c23 | - | - | 53 | - | - | -
COc1ccc2nc(NC(=O)c3ccc4ncsc4c3)sc2c1 | - | - | - | - | - | 43
Nc1nn(-c2cccc(F)n2)cc1-c1ccccc1 | - | - | - | - | - | 47
CC(=O)OCC1=C(C(=O)O)N2C(=O)[C@@H](NC(=O)CSc3ccncc3)[C@H]2SC1 | 77 | - | - | - | - | -
Cc1[nH]ccc2cc3nc4ccccc4c3cc12 | . | 86 | - | - | - | -
CC(C)(C)n1nc2c(c1NC(=O)COc1ccc(Cl)cc1)CSC2 | - | - | - | 46 | - | -
Cn1cc([N+](=O)[O-])c(C(=O)Nc2ccc(-c3nc4ccccc4o3)cc2)n1 | - | - | - | - | - | 46
CC(C)NC(=O)c1ccc(COc2cc(Cl)ccc2Cl)o1 | - | - | - | - | - | -
CCOC(=O)C1CCN(S(=O)(=O)c2ccc3c(c2)CC(=O)N3C)CC1 | 69 | - | - | - | - | -
CCNC(=O)C1(C)CCN(C(=O)c2ccccc2OC)C1 (centres undefined) | . | - | - | - | - | -
